Data reported in ChEMBL document CHEMBL2407075, “Sulphonamido-quinoxalines: search for anticancer agent” (Eur J Med Chem, 2013).

Legend:
Format in all cases: functional
IGROV-1 [1] = test: Growth inhibition of human IGROV1 cells assessed as cell growth at 10^-7 M after 48 hrs by sulforhodamine B assay; conditions: IGROV-1, 48 h, read-out: Activity
SN12C [2] = test: Growth inhibition of human SN12C cells assessed as cell growth at 10^-6 M after 48 hrs by sulforhodamine B assay; conditions: read-out: Activity
NCI-H322M [3] = test: Growth inhibition of human NCI-H322M cells assessed as cell growth at 10^-8 M after 48 hrs by sulforhodamine B assay; conditions: read-out: Activity
[4] = Growth inhibition of human Hs 578T cells assessed as cell growth at 10^-5 M after 48 hrs by sulforhodamine B assay; conditions: read-out: Activity
In short: (§1)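 Five-dose screen at NCI. Cells in RPMI 1640 with 5% FBS and 2 mM L-glutamine, seeded at 5000–40,000 cells/well and grown 24 h at 37 °C, 5% CO2 before dosing, with time-zero plates TCA-fixed. Drug diluted from DMSO stock to 0.01, 0.1, 1, 10 and 100 µM final, 48 h. Cells fixed with cold TCA (10% final), stained with 0.4% SRB and read at 515 nm. Percent growth from Tz, control and test absorbances; GI50, TGI and LC50 from dose-response curves.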

K562 = test: Growth inhibition of human K562 cells assessed as cell growth at 10^-6 M after 48 hrs by sulforhodamine B assay; conditions: K562, 48 h, read-out: Activity
NCI-H522 = test: Growth inhibition of human NCI-H522 cells assessed as cell growth at 10^-7 M after 48 hrs by sulforhodamine B assay; conditions: NCI-H522, 48 h, read-out: Activity
NCI-H322M [5] = test: Growth inhibition of human NCI-H322M cells assessed as cell growth at 10^-4 M after 48 hrs by sulforhodamine B assay; conditions: read-out: Activity
SNB-75 = test: Growth inhibition of human SNB75 cells assessed as cell growth at 10^-8 M after 48 hrs by sulforhodamine B assay; conditions: SNB-75, 48 h, read-out: Activity
DU-145 [6] = test: Growth inhibition of human DU145 cells assessed as cell growth at 10^-4 M after 48 hrs by sulforhodamine B assay; conditions: DU-145, 48 h, read-out: Activity
In short: (§2)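 Five-dose NCI-60 run (0.01, 0.1, 1, 10 and 100 µM, as 10-fold dilutions from a DMSO stock made at 400× the top final level). Cells were grown in RPMI 1640 with 5% FBS and 2 mM glutamine and plated for 24 h. They were then exposed for 48 h at 37 °C and 5% CO2. TCA fixation was followed by SRB staining with A515 read-out. Percent growth was taken relative to time-zero and control plates.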

UACC-62 = test: Growth inhibition of human UACC62 cells after 48 hrs by sulforhodamine B assay; conditions: UACC-62, 48 h, read-out: LC50 (the source's name)
786-0 = test: Growth inhibition of human 786-0 cells assessed as cell growth at 10^-7 M after 48 hrs by sulforhodamine B assay; conditions: 786-0, 48 h, read-out: Activity; in short: as §2
ACHN [7] = test: Growth inhibition of human ACHN cells assessed as cell growth at 10^-6 M after 48 hrs by sulforhodamine B assay; conditions: read-out: Activity; in short: as §2
RPMI-8226 [8] = test: Growth inhibition of human RPMI8226 cells assessed as cell growth at 10^-7 M after 48 hrs by sulforhodamine B assay; conditions: RPMI-8226, 48 h, read-out: Activity
IGROV-1 [9] = test: Growth inhibition of human IGROV1 cells assessed as cell growth at 10^-4 M after 48 hrs by sulforhodamine B assay; conditions: IGROV-1, 48 h, read-out: Activity; in short: as §1
A549 = test: Growth inhibition of human A549/ATCC cells after 48 hrs by sulforhodamine B assay; conditions: A549, 48 h; for CC50: read-out: LC50 (the source's name)
In short: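 Adherent cells in RPMI 1640 with 5% FBS and 2 mM L-glutamine were plated at 5000–40,000 cells/well and grown 24 h. Five concentrations (0.01–100 µM, DMSO stock) were added for 48 h at 37 °C. Cells were fixed with cold TCA (10% final) and stained with SRB, read at 515 nm. GI50 came from log concentration–growth curves against time-zero and control plates.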

M14 = test: Growth inhibition of human M14 cells assessed as cell growth at 10^-5 M after 48 hrs by sulforhodamine B assay; conditions: M14, 48 h, read-out: Activity
OVCAR-8 = test: Growth inhibition of human OVCAR8 cells assessed as cell growth at 10^-6 M after 48 hrs by sulforhodamine B assay; conditions: OVCAR-8, 48 h, read-out: Activity
RPMI-8226 [10] = test: Growth inhibition of human RPMI8226 cells after 48 hrs by sulforhodamine B assay; conditions: RPMI-8226, 48 h; for CC50: read-out: LC50 (the source's name)
In short: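 Leukemia suspension cells in RPMI 1640 with 5% FBS and 2 mM L-glutamine were plated at 5000–40,000 cells/well and grown 24 h. Five concentrations (0.01–100 µM) were given for 48 h at 37 °C. Settled cells were fixed with 80% TCA (16% final) and SRB-stained, read at 515 nm. GI50 came from dose–response curves against time-zero and control plates.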

SF-539 = test: Growth inhibition of human SF539 cells assessed as cell growth at 10^-5 M after 48 hrs by sulforhodamine B assay; conditions: SF-539, 48 h, read-out: Activity
DU-145 [11] = test: Growth inhibition of human DU145 cells assessed as cell growth at 10^-6 M after 48 hrs by sulforhodamine B assay; conditions: DU-145, 48 h, read-out: Activity; in short: as §2
MCF7 = test: Growth inhibition of human MCF7 cells assessed as cell growth at 10^-8 M after 48 hrs by sulforhodamine B assay; conditions: MCF7, 48 h, read-out: Activity
A498 = test: Growth inhibition of human A498 cells assessed as cell growth at 10^-6 M after 48 hrs by sulforhodamine B assay; conditions: A498, 48 h, read-out: Activity; in short: as §2
SN12C [12] = test: Growth inhibition of human SN12C cells assessed as cell growth at 10^-4 M after 48 hrs by sulforhodamine B assay; conditions: read-out: Activity
HCT-15 = test: Growth inhibition of human HCT15 cells assessed as cell growth at 10^-7 M after 48 hrs by sulforhodamine B assay; conditions: HCT-15, 48 h, read-out: Activity; in short: as §1
SR = test: Growth inhibition of human SR cells assessed as cell growth at 10^-6 M after 48 hrs by sulforhodamine B assay; conditions: read-out: Activity
RXF 393 = test: Growth inhibition of human RXF393 cells assessed as cell growth at 10^-4 M after 48 hrs by sulforhodamine B assay; conditions: RXF 393, 48 h, read-out: Activity
[13] = Growth inhibition of human Hs 578T cells assessed as cell growth at 10^-7 M after 48 hrs by sulforhodamine B assay; conditions: read-out: Activity; in short: as §1
NCI-H226 = test: Growth inhibition of human NCI-H226 cells assessed as cell growth at 10^-8 M after 48 hrs by sulforhodamine B assay; conditions: NCI-H226, 48 h, read-out: Activity
ACHN [14] = test: Growth inhibition of human ACHN cells assessed as cell growth at 10^-7 M after 48 hrs by sulforhodamine B assay; conditions: read-out: Activity; in short: as §2

SMILES | growth at 0.1 µM (IGROV-1 [1]) | growth at 1 µM (SN12C [2]) | growth at 0.01 µM (NCI-H322M [3]) | growth at 10 µM [4] | growth at 1 µM (K562) | growth at 0.1 µM (NCI-H522) | growth at 100 µM (NCI-H322M [5]) | growth at 0.01 µM (SNB-75) | growth at 100 µM (DU-145 [6]) | CC50 (UACC-62) | growth at 0.1 µM (786-0) | growth at 1 µM (ACHN [7]) | growth at 0.1 µM (RPMI-8226 [8]) | growth at 100 µM (IGROV-1 [9]) | TGI (A549) | CC50 (A549) | growth at 10 µM (M14) | growth at 1 µM (OVCAR-8) | GI50 (RPMI-8226 [10]) | CC50 (RPMI-8226 [10]) | other results
O=S(=O)(Nc1ccccn1)c1ccc2nc(-c3ccccc3)c(-c3ccccc3)nc2c1 | 104% | 91% | 96% | -11% | 82% | 88% | 65% | 85% | 59% | > 100 µM | 92% | 94% | 104% | 63% | > 100 µM | > 100 µM | -42% | 85% | 1.11 µM | > 100 µM | growth at 10 µM (SF-539): 7%; growth at 1 µM (DU-145 [11]): 95%; growth at 0.01 µM (MCF7): 95%; growth at 1 µM (A498): 66%; growth at 100 µM (SN12C [12]): 64%; growth at 0.1 µM (HCT-15): 98%; growth at 1 µM (SR): 66%; growth at 100 µM (RXF 393): 38%; growth at 0.1 µM [13]: 94%; growth at 0.01 µM (NCI-H226): 100%; growth at 0.1 µM (ACHN [14]): 98%
O=S(=O)(Nc1ccc(Cl)cc1)c1ccc2nc(-c3ccccc3)c(-c3ccccc3)nc2c1 | 101% | 93% | 93% | 3% | 95% | 90% | 88% | 75% | 65% | > 100 µM | 88% | 96% | 101% | 73% | > 100 µM | > 100 µM | -27% | 92% | 1.43 µM | > 100 µM | growth at 10 µM (SF-539): 5%; growth at 1 µM (DU-145 [11]): 93%; growth at 0.01 µM (MCF7): 95%; growth at 1 µM (A498): 65%; growth at 100 µM (SN12C [12]): 78%; growth at 0.1 µM (HCT-15): 98%; growth at 1 µM (SR): 81%; growth at 100 µM (RXF 393): 51%; growth at 0.1 µM [13]: 98%; growth at 0.01 µM (NCI-H226): 91%; growth at 0.1 µM (ACHN [14]): 95%
